Rows were chosen to be rich in hits. Some 1.8% of all compounds tested hit in one or more screens of this group.
CHRM5 antagonist = human M5 muscarinic receptor antagonists, primary screen, CHO cells, Fluo-8 calcium fluorescence. Muscarinic acetylcholine receptor M5 (Homo sapiens), P08912. CHO-hM5 cells, ACh EC80. inhibition, % at 3 µM. 360,000 compounds, 0.59% hits;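 active means inhibition above a per-plate cutoff, the mean of that plate's test compounds plus 3 SD, cut at about 27% in these data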;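 further: 0% = acetylcholine EC80 with DMSO and 100% = DMSO without agonist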
Target sequence (P08912 whole entry, looked up): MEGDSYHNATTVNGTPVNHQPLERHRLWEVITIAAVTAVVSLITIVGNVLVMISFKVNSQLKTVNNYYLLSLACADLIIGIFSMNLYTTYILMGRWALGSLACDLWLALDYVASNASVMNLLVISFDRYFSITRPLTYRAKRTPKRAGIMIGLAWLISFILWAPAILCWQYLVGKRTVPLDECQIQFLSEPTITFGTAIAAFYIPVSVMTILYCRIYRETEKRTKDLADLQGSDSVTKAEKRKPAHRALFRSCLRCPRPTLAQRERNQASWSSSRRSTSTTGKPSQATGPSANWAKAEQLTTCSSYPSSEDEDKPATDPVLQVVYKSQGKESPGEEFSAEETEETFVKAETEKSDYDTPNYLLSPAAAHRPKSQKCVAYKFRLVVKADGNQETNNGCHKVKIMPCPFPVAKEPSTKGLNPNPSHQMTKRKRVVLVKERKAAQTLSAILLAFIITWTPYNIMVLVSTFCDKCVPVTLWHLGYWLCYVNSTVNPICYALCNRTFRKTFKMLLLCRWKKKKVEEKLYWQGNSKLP
M4 PAM = human M4 muscarinic receptor positive allosteric modulators, primary screen, CHO-K1 cells, Fluo-8 calcium fluorescence | activation, % at 3 µM | CHO-K1 hM4/Gqi5, ACh EC20; 0% = ACh EC20, 100% = maximal ACh | AID 624126, 2012 | 360,000 compounds, 0.4% hits;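 active means activation above its plate's cutoff, the mean activation of sample wells plus 3 SD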
M4 ag = human M4 muscarinic receptor agonists, primary screen, CHO-K1 cells, Fluo-8 calcium fluorescence; Muscarinic acetylcholine receptor M4 (Homo sapiens), P08173; CHO-K1 hM4/Gqi5; vehicle 0%, full acetylcholine response 100%; activation, % at 3 µM; 360,000 compounds, 0.14% hits; AID 624127, 2012;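 active means activation above the run mean over all test wells plus 3 SD, cut at about 32% in these data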;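 further: peak over basal fluorescence ratio per well then scaled between controls; 0% = DMSO wells and 100% = acetylcholine at EC100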
M4 antag = human M4 muscarinic receptor antagonists, primary screen, CHO cells, Fluo-8 calcium fluorescence | Muscarinic acetylcholine receptor M4 (Homo sapiens), P08173 | CHO-hM4 cells, ACh EC80 | inhibition, % at 3 µM | 360,000 compounds, 0.73% hits;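 active means inhibition above its plate's cutoff, the mean inhibition of sample wells plus 3 SD, cut at about 27% in these data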;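 further: 0% = acetylcholine EC80 with DMSO and 100% = DMSO without agonist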
CHRM5 agonist = human M5 muscarinic receptor agonists, primary screen, CHO-K1 cells, Fluo-8 calcium fluorescence | Muscarinic acetylcholine receptor M5 (Homo sapiens), P08912 | CHO-K1 hM5 cells; 0% DMSO wells, 100% maximal acetylcholine response | activation, % at 3 µM | AID 624037, 2012 | 360,000 compounds, 0.19% hits;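 active means activation above the run's mean over test compounds plus 3 SD, cut at about 23% in these data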;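 further: signal is peak over basal fluorescence ratio across the kinetic read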
M5 PAM = human M5 muscarinic receptor positive allosteric modulators, primary screen, CHO-K1 cells, Fluo-8 calcium fluorescence; CHO-K1 hM5, ACh EC20 PAM; 0% = ACh EC20, 100% = ACh EC100; 360,000 compounds, 0.3% hits; AID 624038, 2012; Muscarinic acetylcholine receptor M5 (Homo sapiens), P08912; activation, % at 3 µM;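 active means activation above the run cutoff, the mean activation of all test compounds plus 3 SD, cut at about 18% in these data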
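Measured by: Fluo-8 calcium fluorescence; material: human M5 receptor in CHO-K1 cells; schedule: Post-acetylcholine fluorescence recording 140 s; benchmarks: low control EC20 acetylcholine (0%), high control EC100 acetylcholine (100%); read-out: Max/basal fluorescence ratio as % of EC20–EC100 ACh window; compound: single dose, 3 µM nominal final test concentration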
Numbers without * were called inactive; + = active, no number.

SMILES	CHRM5 antagonist	M4 PAM	M4 ag	M4 antag	CHRM5 agonist	M5 PAM
COC(=O)[C@H](C)NC(=O)NCCC1=CCCCC1	9.6	-5.3	0.3	-3.6	-1.4	-4.2
OCCNC(=S)NCc1ccccc1	-1.2	-18.2	-0.1	-12.3	1.9	-0.5
COc1cc(/C=C(/C#N)c2ccc(F)cc2)ccc1Oc1ccc([N+](=O)[O-])cn1	35.4*	-12.4	7.7	15.2	-3.5	-20.8
CCCC/C(O)=C1\C(=O)CC(C)(C)CC1=Nc1ccc(OC)cc1	-1.9	-16.8	-3.0	30.5*	-0.9	-1.1
CCC(C)Sc1cccc(-c2nc3ccc(C)cn3c2NCc2ccccc2)c1 (stereo unspecified)	23.1	-8.4	13.2	46.6*	0.3	-26.3
CN(C)CC/C=C1/c2ccccc2Sc2ccc(Cl)cc21	98.7*	-19.0	9.1	98.8*	0.9	-18.1
CN(C)c1ccc(/C=C2\SC(=S)N(Nc3ncc(C(F)(F)F)cc3Cl)C2=O)cc1	31.2*	-19.6	20.4	34.8*	12.4	-6.0
CN(C)CCN(Cc1cccs1)c1ccccn1	7.1	-17.3	0.6	27.2*	-1.4	-16.5
FC(F)Oc1ccc(NC(=S)NCc2ccccc2)cc1Cl	32.7*	-18.7	12.9	11.7	3.7	-16.3
COCc1ccc(C(=O)N2CCCC(Nc3ccc4c(c3)OCCO4)C2)o1 (stereo unspecified)	-2.0	-3.5	1.1	-1.8	-4.9	-4.6
COc1ccc(CCNC(=O)c2ccc(CN3CCC(Cc4ccccc4)CC3)cc2)cc1	5.0	-10.0	3.8	-4.7	-6.5	-7.8
O=C(CCNS(=O)(=O)c1ccccc1)N1CCCCCC1	-8.5	28.2*	1.4	-4.1	-2.3	5.6
COc1cc(C=C2C(=O)OC(C)(C)OC2=O)cc(Cl)c1OCC(=O)Nc1ccccc1	6.3	9.6	1.5	-6.1	0.9	2.0
Cc1ccc(Nc2ncnc(N)n2)cc1	12.2	-4.2	0.3	-7.4	-1.1	-3.7
Cc1ccc2nc(C)c(CN3CCN(c4ccc([N+](=O)[O-])cc4Cl)CC3)n2c1	38.5*	-15.5	12.4	26.4*	-2.1	-14.4
CC(OC(=O)Cc1n[nH]c(=O)c2ccccc12)C(=O)Nc1ccc(Cl)cn1 (stereo unspecified)	-21.1	2.4	4.1	-5.8	0.3	19.2*
O=C(O)c1ccc(NS(=O)(=O)c2ccc(Cl)c(C(=O)Nc3ccccc3)c2)cc1	7.3	1.5	1.1	-9.9	2.3	0.2
CCOCC(=O)Nc1ccc([N+](=O)[O-])cc1OC	3.8	11.7	1.0	-8.2	-2.5	1.5
O=C(c1ccc(Cl)cc1)C1CCN(Cc2ccccc2)CC1	-8.1	-14.1	1.5	0.1	-22.6	-11.7
Cc1ccc(OCC(=O)NNC(=O)c2cc(S(=O)(=O)N(C)C)ccc2N2CCCC2)cc1	3.0	0.9	0.5	-0.9	-0.1	-0.6
COc1ccc(CC(=O)NC(=S)Nc2cccc(CO)c2)cc1	-7.2	2.5	15.1	1.1	31.1*	4.2
CNCCCN1c2ccccc2CCc2ccccc21	84.6*	-18.7	10.1	36.1*	1.0	-18.7
O=S(=O)(c1ccc(F)cc1)N1CC2CCCN2c2ccc(C(F)(F)F)cc21 (stereo unspecified)	-4.8	-17.1	-3.0	38.6*	-4.4	-4.6
CSc1ccc(/C=N/NC(=O)CN2CCN(Cc3ccc(Cl)cc3)CC2)cc1	0.8	-16.7	2.0	34.7*	-1.9	-1.2
COC(=O)CN1CCN(C(c2ccccc2)c2ccccc2)CC1	1.6	-6.5	-0.4	8.8	-7.3	1.0
SMILES	CHRM5 antagonist	M4 PAM	M4 ag	M4 antag	CHRM5 agonist	M5 PAM
N#Cc1ccccc1NC(=O)C1CCCO1 (stereo unspecified)	-2.4	4.2	0.2	-9.8	0.8	0.9
CCN(CC)C1=NC=CC(c2ccccc2)=CC1C (stereo unspecified)	8.2	-32.4	1.7	39.1*	-7.3	-12.3
CC[N+](C)(C)CCN(Cc1ccc(Cl)cc1)c1ccccn1	46.6*	-15.4	0.8	19.1	-5.1	-23.4
COc1ccc(Nc2nc(NCCN3CCOCC3)nc(Nc3ccc(OC)cc3)n2)cc1	7.8	-8.6	16.3	8.0	1.0	-8.8
CN1CCC(=O)N(CCOc2ccccc2)CC1	-15.2	21.0	1.0	-15.5	2.0	20.4*
Cc1cc(C)c(S(=O)(=O)Nc2ncn[nH]2)cc1C	-7.5	2.4	0.8	-3.5	-2.6	13.2
O=C(COC(=O)c1ccc(Cl)c(S(=O)(=O)N2CCCCCC2)c1)NCc1ccccc1	4.9	-5.6	4.3	1.0	0.2	-5.2
CCOC(=O)N1CCN(C(=O)c2cc3c(s2)-c2ccccc2OC3)CC1	-5.7	24.4*	12.2	-24.7	1.1	-7.7
CC(=O)Oc1ccc2c(c1)Oc1cc(OC(C)=O)ccc1C21OC(=O)c2ccccc21	101.9*	-17.2	865.5*	101.5*	+	-20.9
COc1ccc(CNC(=O)C2CC(c3ccc(F)cc3)=NO2)cc1 (stereo unspecified)	-7.9	35.9*	1.2	-0.6	-2.2	-0.9
COc1ccc(C)cc1NS(=O)(=O)c1ccc(NS(=O)(=O)c2ccc(NC(C)=O)cc2)cc1	4.3	22.4*	0.1	-1.7	-1.2	-7.5
CCOc1cc(C(=O)OCC(=O)Nc2ccc(F)cc2Cl)ccc1OCC(=O)N1CCOCC1	8.4	3.6	0.5	-7.2	-1.5	-3.1
O=C1N[C@@H](c2ccccc2)COC(=O)[C@H](Cc2ccc(F)cc2)CC/C=C/C[C@H]1CC(=O)N(CCO)Cc1ccccc1	5.1	-8.6	12.3	-9.4	0.7	-2.2
CCOC(=O)C1=C(C)OC(N)=C(C#N)C1c1cccc(C)c1 (stereo unspecified)	-6.0	0.6	0.8	-0.3	2.3	15.3
CCC(=O)c1ccc(OCC(=O)Nc2cccc(S(=O)(=O)N(C)c3ccccc3)c2)cc1	33.6*	-11.2	27.4	28.7*	0.8	-40.6
CN(C/C=C/c1ccccc1[N+](=O)[O-])Cc1ccccc1	11.3	-14.6	0.3	35.3*	-21.7	-17.8
COc1ccccc1N(C)S(=O)(=O)c1ccc(C(=O)NCc2ccc3c(c2)OCO3)cc1	8.0	-16.4	18.3	10.4	3.4	-14.8
Fc1ccc(-[n+]2nc(Nc3ccccc3)sc2-c2c3ccccc3cc3ccccc23)cc1	39.0*	-3.1	16.2	9.1	35.9*	-19.8

Compound activity (PubChem)
